Active and inactive are the calls of the source. No cut-off for these calls is given here.
Key:
Rattus norvegicus = species on record: Rattus norvegicus; assay: Selectivity index, ratio of IC50 for rat serum BuChE to IC50 for rat cortex homogenate AChE
In short: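 Modified Ellman assay. AChE from 5% rat cortex homogenate, pre-incubated 5 min with iso-OMPA (4.0 mmol/L). BuChE from 25% rat serum. Enzyme incubated with compound (<1% DMSO) and acetyl- or butyrylthiocholine iodide (1 mmol/L) in phosphate buffer pH 7.4 for 15 min at 37 °C. DTNB added, read at 405 nm. IC50 from 3 independent experiments. Index = BuChE IC50/AChE IC50.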

[1] = Antioxidant activity assessed as trolox equivalents of AAPH radical scavenging activity at 1 to 10 uM preincubated for 15 mins followed by AAPH addition measured every 60 sec for 90 mins by ORAC-FL assay; assay type: functional
In short: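 ORAC-FL in 75 mM phosphate buffer pH 7.4. Compound at 1–10 µM with fluorescein (150 nM final), pre-incubated 15 min at 37 °C, then AAPH added (12 mM final). Fluorescence read every minute for 90 min, ex 485/em 535 nm. Curves normalised to the FL+AAPH blank. Trolox standard 1–8 µM. Duplicates, ≥3 independent assays. Results given as µM Trolox equivalent per µM compound.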

Acetylcholinesterase = Acetylcholinesterase (Homo sapiens, UniProt P22303); assay: Inhibition of human erythrocyte AChE using acetylthiocholine iodide as substrate after 15 mins by Ellman's method
Acetylcholinesterase, sequence (P22303 whole entry): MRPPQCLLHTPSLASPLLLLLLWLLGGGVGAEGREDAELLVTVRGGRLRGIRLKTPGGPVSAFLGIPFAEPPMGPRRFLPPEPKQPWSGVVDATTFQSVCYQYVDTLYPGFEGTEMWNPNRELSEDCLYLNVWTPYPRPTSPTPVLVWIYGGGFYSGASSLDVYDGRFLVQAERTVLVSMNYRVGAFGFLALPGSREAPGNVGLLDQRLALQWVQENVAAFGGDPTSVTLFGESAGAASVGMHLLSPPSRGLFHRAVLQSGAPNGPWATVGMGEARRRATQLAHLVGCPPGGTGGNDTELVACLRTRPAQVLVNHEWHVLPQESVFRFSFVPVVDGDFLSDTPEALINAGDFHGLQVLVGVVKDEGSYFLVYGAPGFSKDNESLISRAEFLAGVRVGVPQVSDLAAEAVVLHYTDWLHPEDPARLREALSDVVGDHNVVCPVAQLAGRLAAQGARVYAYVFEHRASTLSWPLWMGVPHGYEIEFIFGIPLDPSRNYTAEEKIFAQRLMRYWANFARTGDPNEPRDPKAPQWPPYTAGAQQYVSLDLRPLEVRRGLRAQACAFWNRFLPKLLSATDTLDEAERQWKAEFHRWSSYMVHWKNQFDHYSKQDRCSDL

[2] = target: Acetylcholinesterase (Electrophorus electricus) (UniProt O42275); assay: Mixed type inhibition of electric eel AChE at 10 to 40 nM preincubated for 15 mins followed by varying levels of acetylthiocholine substrate addition by Lineweaver-Burk plot analysis
Acetylcholinesterase (Electrophorus electricus), sequence (O42275 24-633 limits assumed): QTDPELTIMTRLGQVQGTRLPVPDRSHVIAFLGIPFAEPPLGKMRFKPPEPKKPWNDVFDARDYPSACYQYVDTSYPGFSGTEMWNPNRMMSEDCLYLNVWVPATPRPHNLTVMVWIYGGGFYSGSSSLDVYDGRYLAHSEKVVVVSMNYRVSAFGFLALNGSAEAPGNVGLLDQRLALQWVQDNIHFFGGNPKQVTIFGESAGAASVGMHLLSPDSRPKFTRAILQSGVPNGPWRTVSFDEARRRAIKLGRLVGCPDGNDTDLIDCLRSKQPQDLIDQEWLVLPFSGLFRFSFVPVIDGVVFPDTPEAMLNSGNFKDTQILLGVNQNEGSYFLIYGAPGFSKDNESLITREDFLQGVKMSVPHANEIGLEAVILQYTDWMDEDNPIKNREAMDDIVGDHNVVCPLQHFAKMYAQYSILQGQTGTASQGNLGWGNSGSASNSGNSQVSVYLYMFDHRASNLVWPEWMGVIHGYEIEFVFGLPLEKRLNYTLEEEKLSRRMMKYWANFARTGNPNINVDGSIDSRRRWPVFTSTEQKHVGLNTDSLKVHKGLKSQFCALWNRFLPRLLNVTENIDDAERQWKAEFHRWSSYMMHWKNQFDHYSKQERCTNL
In short: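 Electric eel AChE (10 µL of 0.5 U/mL) in 0.1 M phosphate pH 8.0 with DTNB, pre-incubated 15 min at 37 °C with three inhibitor concentrations. Acetylthiocholine added at 0.1–0.4 mM and hydrolysis read at 412 nm, with an inhibitor-free control. Lineweaver-Burk plots by weighted least squares; slopes replotted against inhibitor concentration.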

[3] = Metal chelating activity assessed as mole fraction of compound required to show 1:1 stoichiometry for Cu2+-compound complex up to 37.5 uM after 30 mins by UV-vis spectrophotometric method
In short: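 Molar-ratio titration in methanol: compound fixed at 37.5 µM final with CuCl2 at 3.75-93.75 µM final. Absorbance at 386 nm taken after numerical subtraction of CuCl2 and compound spectra, and plotted against mole fraction of compound. Stoichiometry taken from the intersection of two straight lines.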

[4] = target: Amyloid-beta precursor protein (Homo sapiens) (UniProt P05067); assay: Inhibition of amyloid beta (1 to 42) (unknown origin) self aggregation at 12.5 uM after 24 hrs by ThT-based fluorometric method relative to control
Amyloid-beta precursor protein (Homo sapiens), sequence (P05067 whole entry): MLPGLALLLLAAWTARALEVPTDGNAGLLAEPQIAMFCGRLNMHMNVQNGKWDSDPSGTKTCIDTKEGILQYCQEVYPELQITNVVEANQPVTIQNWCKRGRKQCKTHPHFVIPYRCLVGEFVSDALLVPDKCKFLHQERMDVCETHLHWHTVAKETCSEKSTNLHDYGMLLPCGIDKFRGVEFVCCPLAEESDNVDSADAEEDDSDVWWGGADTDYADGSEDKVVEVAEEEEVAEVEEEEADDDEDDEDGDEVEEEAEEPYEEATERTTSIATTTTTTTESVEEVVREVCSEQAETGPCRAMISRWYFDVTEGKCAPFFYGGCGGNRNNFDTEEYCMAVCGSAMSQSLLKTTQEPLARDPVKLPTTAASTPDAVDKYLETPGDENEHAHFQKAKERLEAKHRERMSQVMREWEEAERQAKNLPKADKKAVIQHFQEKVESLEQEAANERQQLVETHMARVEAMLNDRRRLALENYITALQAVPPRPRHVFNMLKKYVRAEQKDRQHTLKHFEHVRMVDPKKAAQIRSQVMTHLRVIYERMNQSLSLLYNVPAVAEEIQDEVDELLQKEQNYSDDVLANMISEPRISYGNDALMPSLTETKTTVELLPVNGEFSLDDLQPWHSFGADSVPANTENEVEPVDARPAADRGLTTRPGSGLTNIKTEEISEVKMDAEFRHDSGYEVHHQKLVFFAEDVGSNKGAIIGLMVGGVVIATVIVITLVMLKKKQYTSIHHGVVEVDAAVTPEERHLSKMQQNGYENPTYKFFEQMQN
In short: (§1)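 Aβ1-42 (25 µM final) incubated 24 h at 37 °C with or without compound (1-50 µM) in 50 mM phosphate buffer pH 7.4. Thioflavin T (5 µM in glycine-NaOH pH 8.5) then added, fluorescence read at ex 446/em 490 nm. Inhibition = (1-IFi/IFc)×100 after background subtraction. Run in triplicate.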

[5] = target: Amyloid-beta precursor protein (Homo sapiens) (UniProt P05067); assay: Inhibition of amyloid beta (1 to 42) (unknown origin) self aggregation at 50 uM after 24 hrs by ThT-based fluorometric method relative to control; in short: as §1
[6] = Metal chelating activity assessed as disaggregation of Cu2+ induced amyloid beta (1 to 42) fibrils at 25 uM treated for 24 hrs post Cu2+ treatment for 24 hrs by ThT-based fluorometric method relative to control
In short: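 Fibrils preformed from Aβ1-42 (25 µM) plus Cu2+ (25 µM) in 20 mM HEPES pH 6.6, 150 mM NaCl, 24 h at 37 °C. Compound (25 µM) then added for another 24 h at 37 °C. Thioflavin T (5 µM, glycine-NaOH pH 8.5) fluorescence read at ex 446/em 490 nm. Triplicate.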

PC-12 [7] = assay: Neuroprotective activity against H2O2 induced cell injury in rat PC12 cells assessed as cell viability at 1 uM preincubated for 24 hrs followed by incubation with H2O2 for 2 hrs measured after 24 hrs by MTT assay (reference value: 43.9%); assay type: functional; conditions: read-out: Activity
In short: (§2)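 PC12 cells in phenol-red-free DMEM with 10% FCS, plated at 10^5 cells/well. Cells preincubated 24 h with compound (1.0 or 10.0 µM; dissolved in 2% DMSO, diluted in PBS), then exposed to H2O2 100 µM for 2 h. Medium replaced; viability assessed 24 h later by MTT (4 h, 37 °C), lysis in DMF/SDS, A590.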

Mus musculus [8] = assay: Reversal of scopolamine-induced memory impairment in Kunming mouse assessed as step-down latency time at 7.33 mg/kg, po administered 60 mins prior to training trial followed by scopolamine challenge at 30 mins post dose measured 24 hrs after training trial by passive avoidance test; assay type: functional
In short: (§3)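 Kunming mice, 18–22 g, six weeks old, either sex; 10 per group. Oral dosing 1 h before training (test compound 3.67, 7.33, 22 mg/kg; donepezil 5.0 mg/kg), scopolamine 3 mg/kg i.p. 30 min later. Training: 0.5 mA, 2 s foot shock on stepping off the block. Step-down latency measured 24 h later. Mean ± SEM.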

[9] = target: Amyloid-beta precursor protein (Homo sapiens) (UniProt P05067); assay: Inhibition of amyloid beta (1 to 42) (unknown origin) self-induced aggregation after 24 hrs by ThT-based fluorometric method; in short: as §1
PC-12 [10] = assay: Neuroprotective activity against H2O2 induced cell injury in rat PC12 cells assessed as increase in cell viability preincubated for 24 hrs followed by incubation with H2O2 for 2 hrs measured after 24 hrs by MTT assay; assay type: functional, cell-based; in short: as §2
Mus musculus [11] = assay: Reversal of scopolamine-induced memory impairment in po dosed Kunming mouse assessed as increase in step-down latency time administered 60 mins prior to training trial followed by scopolamine challenge at 30 mins post dose measured 24 hrs after training trial by passive avoidance test; assay type: functional, organism-based; in short: as §3
[12] = Solubility of the compound in water; assay type: physicochemical; conditions: buffer

## CCN(CCCCNC(=O)COc1ccc(-c2cc(=O)c3c(O)c(OC)c(OC)cc3o2)cc1)Cc1ccccc1OC
Rattus norvegicus
  Ratio IC50: > 9800
[1]
  Activity: 1.13 equiv
Acetylcholinesterase
  IC50: 0.039 µM
[2]
  inhibition: Active
[3]
  Activity: 0.99 molar ratio
[4]
  inhibition: 43.6%
[5]
  inhibition: 75.2%
[6]
  Activity: 66.3%
PC-12 [7]
  viability at 1 µM: 67.6%
Mus musculus [8]
  Time: 194.3 s
[9]
  inhibition: Dose-dependent effect
PC-12 [10]
  Activity: Dose-dependent effect
Mus musculus [11]
  Activity: Dose-dependent effect
[12]
  solubility: Insoluble

From ChEMBL document CHEMBL4052630, “Design, synthesis and evaluation of scutellarein-O-acetamidoalkylbenzylamines as potential multifunctional agents for the treatment of Alzheimer's disease” (Eur J Med Chem, 2017)
